ChEMBL document CHEMBL1126276, “Synthesis and antimalarial properties of 1-imino derivatives of 7-chloro-3-substituted-3,4-dihydro-1,9(2H,10H)-acridinediones and related structures” (J Med Chem, 1992)

Legend:
Plasmodium berghei [1] = assay: Antimalarial activity was measured against mice (Mus musculus) infected with Plasmodium berghei by subcutaneous administration of 160 mg/kg dose; type: organism-based; design: dose 160 mg/kg, route subcutaneous; conditions: in vivo, sc
In short: (§1)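 […] in mice infected with a normal drug-sensitive P. berghei strain. Compound dissolved or suspended in sesame or peanut oil, given as a single subcutaneous dose 72 h postinfection.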

Plasmodium berghei [2] = assay: Antimalarial activity was measured against mice (Mus musculus) infected with Plasmodium berghei by subcutaneous administration of 640 mg/kg dose; type: organism-based; design: dose 640 mg/kg, route subcutaneous; conditions: in vivo, sc; in short: as §1
Plasmodium berghei [3] = assay: Antimalarial activity in Plasmodium berghei infected mice (Mus musculus) after subcutaneous 160 mg/kg dose; type: functional
In short: (§2)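 Normal drug-sensitive P. berghei strain in mice. Compound dissolved or suspended in sesame or peanut oil, given parenterally as a single subcutaneous dose 72 h postinfection.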

Plasmodium berghei [4] = assay: (§3) Antimalarial activity in Plasmodium berghei infected mice (Mus musculus) after 40 mg/kg subcutaneous dose; type: functional; in short: as §2
Plasmodium berghei [5] = assay: as §3; type: functional; in short: as §1; remark: listed apart in the source
Plasmodium berghei [6] = assay: Antimalarial activity was measured against mice (Mus musculus) infected with Plasmodium berghei by subcutaneous administration of 320 mg/kg dose; type: organism-based; design: dose 320 mg/kg, route subcutaneous; conditions: in vivo, sc; in short: as §1
Plasmodium berghei [7] = assay: (§4) Antimalarial activity in Plasmodium berghei infected mice (Mus musculus) after 80 mg/kg subcutaneous dose; type: functional; in short: as §1
Plasmodium berghei [8] = assay: Antimalarial activity in Plasmodium berghei infected mice (Mus musculus) after subcutaneous 320 mg/kg dose; type: functional; in short: as §2
Plasmodium berghei [9] = assay: Antimalarial activity in Plasmodium berghei infected mice (Mus musculus) after subcutaneous 640 mg/kg dose; type: functional; in short: as §2
Plasmodium berghei [10] = assay: as §4; type: functional; in short: as §2; remark: listed apart in the source
Plasmodium berghei [11] = assay: Antimalarial activity in Plasmodium berghei infected mice (Mus musculus) after 160 mg/kg subcutaneous dose; type: functional; in short: as §1
Plasmodium berghei [12] = assay: (§5) Antimalarial activity in Plasmodium berghei infected mice (Mus musculus) after 20 mg/kg subcutaneous dose; type: functional; in short: as §1
Plasmodium berghei [13] = assay: as §5; type: functional; in short: as §2; remark: listed apart in the source
Plasmodium berghei [14] = assay: Antimalarial activity Plasmodium berghei infected mice (Mus musculus) after 640 mg/kg subcutaneous dose; type: functional; in short: as §1
Plasmodium berghei [15] = assay: Antimalarial activity in Plasmodium berghei infected mice (Mus musculus) after 320 mg/kg subcutaneous dose; type: functional; conditions: 320 mg/kg; in short: as §1

Structure (SMILES) | No. of toxic deaths (Plasmodium berghei [1]) | No. of toxic deaths (Plasmodium berghei [2]) | No. of cured mice (Plasmodium berghei [3]) | No. of cured mice (Plasmodium berghei [4]) | Delta mean survival time (Plasmodium berghei [5]) | No. of toxic deaths (Plasmodium berghei [6]) | Delta mean survival time (Plasmodium berghei [7]) | No. of cured mice (Plasmodium berghei [8]) | No. of cured mice (Plasmodium berghei [9]) | No. of cured mice (Plasmodium berghei [10]) | Delta mean survival time (Plasmodium berghei [11]) | Delta mean survival time (Plasmodium berghei [12]) | No. of cured mice (Plasmodium berghei [13]) | Delta mean survival time (Plasmodium berghei [14]) | No. of cured mice (Plasmodium berghei [3]; 160 mg/kg) | No. of cured mice (Plasmodium berghei [13]; 20 mg/kg) | Delta mean survival time (Plasmodium berghei [12]; 20 mg/kg) | Delta mean survival time (Plasmodium berghei [15]) | Delta mean survival time (Plasmodium berghei [14]; 640 mg/kg)
CN(C)CCC/N=C1\CC(c2ccc(C(F)(F)F)cc2)Cc2nc3ccc(F)cc3c(O)c21 (stereo unspecified) | 4 | 5 | 1 | 4 | 14.9 | – | – | – | – | – | – | – | – | – | – | – | – | – | –
O=c1c2c(n(O)c3ccc(Cl)cc13)CC(c1cccc(C(F)(F)F)c1)C/C2=N\CCCCCCN1CCCCC1 (stereo unspecified) | 3 | 5 | 2 | – | 4 | 5 | 6.4 | – | – | – | – | – | – | – | – | – | – | – | –
CN(C)CCC/N=C1\CC(c2ccc(C(F)(F)F)cc2)Cc2nc3ccc([N+](=O)[O-])cc3c(O)c21 (stereo unspecified) | – | 4 | 4 | – | 5.4 | 2 | 8.9 | 3 | 1 | 1 | 11.6 | 2.2 | – | – | – | – | – | – | –
CCN(CC)CC(C)(C)C/N=C1\CC(c2ccc(C(F)(F)F)cc2)Cc2c1c(=O)c1cc(Cl)ccc1n2O (stereo unspecified) | – | 2 | 5 | 3 | 11.2 | – | 12.5 | 5 | 3 | 4 | – | 13 | 3 | – | – | – | – | – | –
CCc1ccc2nc3c(c(O)c2c1)/C(=N/CCCN(C)C)CC(c1ccc(C(F)(F)F)cc1)C3 (stereo unspecified) | 1 | 4 | – | – | 0.6 | – | – | – | – | – | 1.9 | – | – | 1.4 | – | – | – | – | –
CC1/C(=N\CCCN(C)C)c2c(nc3ccc(Cl)cc3c2O)CC1c1ccc(C(F)(F)F)cc1 (stereo in doubt; cis) | – | 1 | – | 5 | – | – | – | – | – | 5 | 3 | – | – | – | 4 | 4 | 10.7 | 3.1 | 2.3
O=c1c2c(n(O)c3ccc(Cl)cc13)CC(c1ccc(C(F)(F)F)cc1)C/C2=N\CCCNCCO (stereo unspecified) | – | 4 | 5 | 3 | 10.7 | 1 | – | 4 | 1 | 5 | – | 6.4 | – | – | – | – | – | – | –
O=c1c2c(n(O)c3ccc(Cl)cc13)CC(c1ccc(C(F)(F)F)cc1)C/C2=N\CCCN1CCCC1 (stereo unspecified) | – | 4 | 5 | 2 | 10.8 | 1 | – | 3 | 1 | 5 | – | 11 | 1 | – | – | – | – | – | –
CCN(CC)CCCC/N=C1\CC(c2ccc(C(F)(F)F)cc2)Cc2c1c(=O)c1cc(Cl)ccc1n2O (stereo unspecified) | – | 4 | 5 | 4 | 10.5 | – | – | 4 | – | 5 | – | 14 | 2 | – | – | – | – | – | –
O=C(O)c1ccc(C2CC(=O)c3c(n(O)c4ccc(Cl)cc4c3=O)C2)cc1 (stereo unspecified) | 1 | 4 | – | – | -0.1 | – | – | – | – | – | -0.1 | – | – | 0.9 | – | – | – | – | –
CCCCNC(CC)C/N=C1\CC(c2ccc(C(F)(F)F)cc2)Cc2c1c(=O)c1cc(Cl)ccc1n2O (stereo unspecified) | – | 1 | 5 | 2 | 7.7 | – | – | 5 | 4 | 4 | – | 6 | 2 | – | – | – | – | – | –
